Legend:
[1] = test system: Mus musculus; test: Compound was tested for mortality in mice when administered intraperitoneally; type: functional; conditions: ip
Procedure, shortened: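 Male Royal Hart mice (20–25 g), groups of five, dosed ip 1 h before SaH 41-178 (50.0 mg/kg ip) to evoke seizures. ED50 is the dose preventing death in 50% of animals, estimated by probit analysis. At least 20 animals per drug.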

[2] = test system: Mus musculus; test: Compound was tested for mortality in mice when administered perorally; type: functional; conditions: po
Procedure, shortened: (§1)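 Groups of five male Royal Hart mice (20–25 g) received test drug ip or orally 1 h before seizure induction with SaH 41-178 (50.0 mg/kg ip). ED50 is the dose preventing tonic convulsions or death in 50% of animals, by probit analysis.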

[3] = test system: Mus musculus; test: Ataxia effect in mice was tested when the compound was administered perorally; type: functional; conditions: po
Procedure, shortened: (§2)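 Male Royal Hart mice (20–25 g) were dosed orally and scored in a modified Irwin behavioural observation screen. ED50 values (mg/kg) were estimated by probit analysis after Miller and Tainter, with at least 20 animals per drug. Values were reported as ED50 ± SE, or as the evaluation at the highest nontoxic dose used.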

[4] = test system: Mus musculus; test: Ataxia effect in mice was tested when the compound was administered intraperitoneally; type: functional; conditions: ip
Procedure, shortened: (§3)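 Modified Irwin observational screen in male Royal Hart mice (20–25 g). ED50 (mg/kg) by probit analysis; at least 20 animals per drug.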

[5] = test system: Mus musculus; test: Compound was tested for reinduction of anesthesia in mice when administered intraperitoneally; type: functional; conditions: ip
Procedure, shortened: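 Male Royal Hart mice (20–25 g) anaesthetised with hexobarbital (70.0 mg/kg iv) were given drug ip as they regained the righting reflex (modified Winter method). ED50 is the dose producing loss of righting reflex for 10 min in 50% of mice, by probit analysis.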

[6] = test system: Mus musculus; test: Compound was tested for rotarod motor coordination in mice when administered intraperitoneally; type: functional; conditions: ip
Procedure, shortened: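 Male Royal Hart mice (20–25 g), groups of five, were trained to ride a corrugated-paper-covered rod turning at 15 rpm for 60–90 s. They were retested 30 and 60 min after ip drug or saline. Percent change in rotarod time was taken against controls. ED50 is the dose cutting rotarod time by 50%, estimated by probit analysis. At least 20 animals per drug.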

[7] = test system: Mus musculus; test: Compound was tested for rotarod motor coordination in mice when administered perorally; type: functional; conditions: po
Procedure, shortened: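 Modified Dunham–Miya rotarod test. Groups of five male Royal Hart mice (20–25 g) were trained on a 15 rpm corrugated rod for 60–90 s, then retested 30 and 60 min after drug or saline (ip or oral). Percent change in riding time versus controls; ED50 is the dose giving a 50% decrease, by probit analysis.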

[8] = test system: Mus musculus; test: Docility effect in mice was tested when the compound was administered ip; type: functional; procedure, shortened: as §3
[9] = test system: Mus musculus; test: Docility effect in mice was tested when the compound was administered perorally; type: functional; conditions: po
Procedure, shortened: (§4)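 Oral dosing of male Royal Hart mice (20–25 g), scored by a modified Irwin behavioural screen. ED50 (mg/kg) estimated by probit analysis; at least 20 animals per drug.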

[10] = test system: Mus musculus; test: Ability to reinduce anesthesia in mice as a measure of in vivo sedative-hypnotic activity; type: functional
Procedure, shortened: (§5)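 Male Royal Hart mice (20–25 g) were anesthetized with hexobarbital 70.0 mg/kg iv. While they were regaining the righting reflex, compound was given ip. Reinduction was scored as loss of righting reflex for 10 min. ED50 (mg/kg) is the dose reinducing anesthesia in 50% of mice, estimated by probit analysis (Miller–Tainter).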

[11] = test system: Mus musculus; test: Compound was tested for tonic convulsions when administered intraperitoneally; type: functional; conditions: ip; procedure, shortened: as §1
[12] = test system: Mus musculus; test: Righting reflex effect in mice was tested when the compound was administered intraperitoneally; type: functional; conditions: ip; procedure, shortened: as §3
[13] = test system: Mus musculus; test: Righting reflex effect in mice was tested when the compound was administered perorally; type: functional; conditions: po; procedure, shortened: as §2
[14] = test system: Mus musculus; test: Hypomotility effect in mice was tested when the compound was administered intraperitoneally; type: functional; conditions: ip; procedure, shortened: as §3
[15] = test system: Mus musculus; test: Hypomotility effect in mice was tested when the compound was administered perorally; type: functional; conditions: po
Procedure, shortened: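 Modified Irwin behavioral observation in male Royal Hart mice (20–25 g), observed for 2 h after dosing. ED50 (mg/kg) estimated by probit analysis per Miller and Tainter. At least 20 animals per drug.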

[16] = test system: Mus musculus; test: Prehensile effect in mice was tested when the compound was administered intraperitoneally; type: functional; conditions: ip; procedure, shortened: as §3
[17] = test system: Mus musculus; test: Prehensile effect in mice was tested when the compound was administered perorally; type: functional; conditions: po; procedure, shortened: as §4
[18] = Acute toxicity in mice after 2 hours when administered intraperitoneally; type: organism-based; conditions: mouse, in vivo, ip
Procedure, shortened: (§6)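 Male Royal Hart mice (20–25 g) dosed intraperitoneally or orally; deaths scored at 2 h and 72 h. LD50 (mg/kg) estimated by probit analysis (Miller–Tainter), with at least 20 animals per drug.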

[19] = Acute toxicity in mice after 2 hours when administered perorally; type: organism-based; conditions: mouse, in vivo, po; procedure, shortened: as §6
[20] = Acute toxicity in mice after 72 hours when administered intraperitoneally; type: organism-based; conditions: mouse, in vivo, ip; procedure, shortened: as §6
[21] = Acute toxicity in mice after 72 hours when administered perorally; type: organism-based; conditions: mouse, in vivo, po; procedure, shortened: as §6
[22] = test system: Rattus norvegicus; test: Hypomotility effect in rats was tested when the compound was administered perorally; type: functional; conditions: po
Procedure, shortened: (§7)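 Modified Irwin behavioural observation in male Wistar rats (130–160 g). ED50 (mg/kg) obtained by probit analysis; minimum 20 animals per drug.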

[23] = test system: Rattus norvegicus; test: Ataxia effect in rats was tested when the compound was administered perorally; type: functional; conditions: po; procedure, shortened: as §7
[24] = test system: Rattus norvegicus; test: Righting reflex effect in rats was tested when the compound was administered perorally; type: functional; conditions: po; procedure, shortened: as §7
[25] = Acute toxicity in rats after 2 hours when administered perorally; type: organism-based; conditions: rat, in vivo, po
Procedure, shortened: (§8)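 Male Wistar rats (130–160 g) dosed orally; lethality read at 2 h and 72 h. LD50 (mg/kg) derived by probit analysis (Miller–Tainter), using a minimum of 20 animals per drug.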

[26] = test system: Mus musculus; test: Compound was tested for tonic convulsions when administered perorally; type: functional; conditions: po; procedure, shortened: as §1
[27] = Acute toxicity in rats after 72 hours when administered perorally; type: organism-based; conditions: rat, in vivo, po; procedure, shortened: as §8
[28] = test system: Mus musculus; test: Tested for ability to reinduce anesthesia in mice when administered intraperitoneally as a measure of in vivo sedative-hypnotic activity; D represents Toxic; type: functional, organism-based; procedure, shortened: as §5

Compound: Cc1ccccc1-n1c(C)nc2ccccc2c1=O [METHAQUALONE]
- ED50 [1]: 25 mg/kg
- ED50 [2]: 45 mg/kg
- ED50 [3]: 23 mg/kg
- ED50 [4]: 29 mg/kg
- ED50 [5]: 19 mg/kg
- ED50 [6]: 25 mg/kg
- ED50 [7]: 36 mg/kg
- ED50 [8]: 31 mg/kg
- ED50 [9]: 20 mg/kg
- ED50 [10]: 20 mg/kg
- ED50 [11]: 25 mg/kg
- ED50 [12]: 34 mg/kg
- ED50 [13]: 23 mg/kg
- ED50 [14]: 34 mg/kg
- ED50 [15]: 25 mg/kg
- ED50 [16]: 37 mg/kg
- ED50 [17]: 30 mg/kg
- LD50 at 2 h [18]: 565 mg/kg
- LD50 at 2 h [19]: > 400 mg/kg
- LD50 at 72 h [20]: 470 mg/kg
- LD50 at 72 h [21]: > 400 mg/kg
- ED50 [22]: 44 mg/kg
- ED50 [23]: 23 mg/kg
- ED50 [24]: 52 mg/kg
- LD50 at 2 h [25]: > 800 mg/kg
- ED50 [26]: 39 mg/kg
- LD50 at 72 h [27]: 185 mg/kg

Compound: CCCc1nnc(-c2ccccn2)nc1C
- ED50 [28]: Toxic

Compound: CC1(C)OC(C)(C)c2nc(-c3ccccn3)nnc21
- ED50 [10]: 21 mg/kg

Compound: CC1(C)OC(C)(C)c2nc(Cc3ccccc3)nnc21
- ED50 [10]: 25 mg/kg

Compound: CC1(C)OC(C)(C)c2nc(-c3cccc([N+](=O)[O-])c3)nnc21
- ED50 [10]: 68.8 mg/kg

Compound: CC1(C)CSCC(C)(C)c2nc(-c3ccccn3)nnc21
- ED50 [28]: Toxic

Compound: CC1(C)OC(C)(C)c2nc(-c3cnccn3)nnc21
- ED50 [10]: 100 mg/kg

Compound: CC1(C)OC(C)(C)c2c1nnc(-c1cccc(Cl)c1)[n+]2[O-]
- ED50 [10]: 500 mg/kg

Compound: CCCc1nc(-c2ccccn2)nnc1C
- ED50 [28]: Toxic

Compound: CC1(C)OC(C)(C)c2c1nnc(-c1ccccc1)[n+]2[O-]
- ED50 [10]: 163 mg/kg

Compound: CC1(C)OC(C)(C)c2c1nnc(-c1ccc(F)cc1)[n+]2[O-]
- ED50 [10]: 500 mg/kg

Compound: CC1(C)OC(C)(C)c2nc(-c3cccc(C(F)(F)F)c3)nnc21
- ED50 [10]: 500 mg/kg

Compound: CC1(C)OC(C)(C)c2nc(-c3cccnc3)nnc21
- ED50 [10]: 28.1 mg/kg

Compound: CC1(C)C/C(=N\Nc2ccccc2)C(C)(C)O1
- ED50 [10]: 162 mg/kg

Compound: Cc1ccc(-c2nnc3c([n+]2[O-])C(C)(C)OC3(C)C)cc1C
- ED50 [10]: 133 mg/kg

Compound: CC1(C)OC(C)(C)c2c1nnc(-c1cc([N+](=O)[O-])cc([N+](=O)[O-])c1)[n+]2[O-]
- ED50 [10]: 500 mg/kg

Compound: CC1(C)OC2(CCCCC2)c2c1nnc(-c1ccccc1)[n+]2[O-]
- ED50 [10]: 183 mg/kg

Compound: CC1(C)C/C(=N\Nc2ccccc2[N+](=O)[O-])C(C)(C)O1
- ED50 [10]: 1000 mg/kg

Compound: CC1(C)Cc2nnc(-c3cccc([N+](=O)[O-])c3)[n+]([O-])c2C(C)(C)O1
- ED50 [10]: 500 mg/kg

From ChEMBL document CHEMBL1121825, “A potent, new, sedative--hypnotic agent: 5,7-dihydro-5,5,7,7-tetramethyl-3-(3-nitrophenyl)furo[3,4-e]-as-triazine 4-oxide” (J Med Chem, 1981)
